Molecular target: RAF proto-oncogene serine/threonine-protein kinase (Homo sapiens, UniProt P04049)
Experiment: Inhibition of human cRAF using [gamma-33P-ATP] as a substrate by scintillation counting
How it was run: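 Recombinant human c-RAF (5–10 mU) in 25 mM Tris pH 7.5 with 0.02 mM EGTA, 10 mM Mg acetate and 0.66 mg/mL myelin basic protein as phosphoacceptor; started by adding MgATP mix containing [γ-33P]ATP (approx. 500 cpm/pmol). Incubated 40 min at room temperature, stopped with 3% phosphoric acid, spotted on P30 filtermat, washed, dried and counted by scintillation.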

Sequence of RAF proto-oncogene serine/threonine-protein kinase (P04049 whole entry): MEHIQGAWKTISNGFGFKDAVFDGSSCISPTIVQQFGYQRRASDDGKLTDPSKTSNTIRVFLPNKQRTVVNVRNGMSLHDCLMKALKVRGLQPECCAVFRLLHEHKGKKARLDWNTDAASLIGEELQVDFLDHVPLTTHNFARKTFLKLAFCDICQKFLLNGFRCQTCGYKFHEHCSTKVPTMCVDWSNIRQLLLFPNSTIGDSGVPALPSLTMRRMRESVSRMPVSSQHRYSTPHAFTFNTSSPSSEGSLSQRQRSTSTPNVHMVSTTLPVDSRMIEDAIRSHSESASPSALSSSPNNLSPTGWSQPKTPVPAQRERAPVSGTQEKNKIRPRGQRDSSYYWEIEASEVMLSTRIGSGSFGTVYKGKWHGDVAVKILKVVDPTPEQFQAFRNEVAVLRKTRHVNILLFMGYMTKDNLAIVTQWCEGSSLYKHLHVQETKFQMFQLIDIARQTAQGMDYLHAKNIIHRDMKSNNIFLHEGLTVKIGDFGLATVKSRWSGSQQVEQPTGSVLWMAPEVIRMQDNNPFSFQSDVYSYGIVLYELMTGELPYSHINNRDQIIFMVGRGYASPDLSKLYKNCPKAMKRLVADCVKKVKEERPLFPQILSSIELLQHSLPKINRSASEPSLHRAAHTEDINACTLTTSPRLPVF

CNC(=O)c1cc2ccc(CCNC(=O)Nc3cc(C)c(Cl)cc3OC)cc2cn1
IC50: 190 nM

CNC(=O)c1cc2ccc(CCNC(=O)Nc3cccc(C(F)(F)F)c3)cc2cn1
IC50: 360 nM

CNC(=O)c1cc2ccc(CCNC(=O)Nc3cccc(OC(F)(F)F)c3)cc2cn1
IC50: 260 nM

CNC(=O)c1cc2ccc(CCNC(=O)Nc3cccc(S(=O)(=O)C(F)(F)F)c3)cc2cn1
IC50: 200 nM

CNC(=O)c1cc2ccc(CCNC(=O)Nc3ccc(C(F)(F)F)cc3)cc2cn1
IC50: 370 nM

CNC(=O)c1cc2ccc(CCNC(=O)Nc3ccc(C)c(C(F)(F)F)c3)cc2cn1
IC50: 200 nM

CNC(=O)c1cc2ccc(CCNC(=O)Nc3ccc(Cl)c(C(F)(F)F)c3)cc2cn1
IC50: 160 nM

CNC(=O)c1cc2ccc(CCNC(=O)Nc3ccc(F)c(C(F)(F)F)c3)cc2cn1
IC50: 240 nM

CNC(=O)c1cc2ccc(CCNC(=O)Nc3cc(C(F)(F)F)ccc3F)cc2cn1
IC50: 250 nM

CNC(=O)c1cc2ccc(CCNC(=O)Nc3cc(C(F)(F)F)ccc3OC)cc2cn1
IC50: 120 nM

CNC(=O)c1cc2ccc(CCNC(=O)Nc3cc(C(F)(F)F)ccc3OCCN(C)C)cc2cn1
IC50: 450 nM

CNC(=O)c1cc2ccc(CCNC(=O)Nc3cc(Cl)c(C)cc3OC)cc2cn1
IC50: 110 nM

CNC(=O)c1cc2ccc(CCNC(=O)Nc3cc(C(F)(F)F)c(Cl)cc3OC)cc2cn1
IC50: 80 nM

CNC(=O)c1cc2ccc(CCNC(=O)Nc3cc(C(F)(F)F)c(Cl)cc3OCCN(C)C)cc2cn1
IC50: 340 nM

CNC(=O)c1nc2ccc(CCNC(=O)Nc3cc(C(F)(F)F)ccc3OC)cc2[nH]1
IC50: 340 nM

COC(=O)Nc1nc2ccc(CCNC(=O)Nc3cc(C(F)(F)F)ccc3OC)cc2[nH]1
IC50: 810 nM

COc1ccc(C(F)(F)F)cc1NC(=O)NCCc1ccc2nc(NC(C)=O)[nH]c2c1
IC50: 170 nM

CNC(=O)c1nc2ccc(CCNC(=O)Nc3ccc(Cl)c(C(F)(F)F)c3)cc2[nH]1
IC50: 280 nM

COC(=O)Nc1nc2ccc(CCNC(=O)Nc3ccc(Cl)c(C(F)(F)F)c3)cc2[nH]1
IC50: 660 nM

CC(=O)Nc1nc2ccc(CCNC(=O)Nc3ccc(Cl)c(C(F)(F)F)c3)cc2[nH]1
IC50: 140 nM

CC(=O)Nc1nc2ccc(CCNC(=O)Nc3cccc(C(F)(F)F)c3)cc2[nH]1
IC50: 480 nM

CC(=O)Nc1nc2ccc(CCNC(=O)Nc3ccc(Cl)c(Cl)c3)cc2[nH]1
IC50: 480 nM

CC(=O)Nc1nc2ccc(CCNC(=O)Nc3ccc(C)c(Cl)c3)cc2[nH]1
IC50: 530 nM

COc1cc(C)c(Cl)cc1NC(=O)NCCc1ccc2nc(NC(C)=O)[nH]c2c1
IC50: 190 nM

COc1cc(Cl)c(C)cc1NC(=O)NCCc1ccc2nc(NC(C)=O)[nH]c2c1
IC50: 320 nM

CNCCOc1ccc(C)cc1NC(=O)NCCc1ccc2nc(NC(C)=O)[nH]c2c1
IC50: 580 nM

CNCCOc1cc(Cl)c(C)cc1NC(=O)NCCc1ccc2nc(NC(C)=O)[nH]c2c1
IC50: 490 nM

CNCCOc1ccc(C(F)(F)F)cc1NC(=O)NCCc1ccc2nc(NC(C)=O)[nH]c2c1
IC50: 210 nM

CNCCOc1cc(Cl)c(C(F)(F)F)cc1NC(=O)NCCc1ccc2nc(NC(C)=O)[nH]c2c1
IC50: 230 nM

CC(=O)Nc1nc2ccc(CCNC(=O)Nc3cc(C)c(Cl)cc3OCCN)cc2[nH]1
IC50: 550 nM

CC(=O)Nc1nc2ccc(CCNC(=O)Nc3cc(C(F)(F)F)ccc3OCCN)cc2[nH]1
IC50: 250 nM

CC(=O)Nc1nc2ccc(CCNC(=O)Nc3cc(C(F)(F)F)c(Cl)cc3OCCN)cc2[nH]1
IC50: 180 nM

CC(=O)Nc1nc2ccc(CCNC(=O)Nc3cc(C(F)(F)F)ccc3OCC3CCCN3)cc2[nH]1 (stereo not drawn)
IC50: 230 nM
